From ChEMBL document CHEMBL4265912, “Design, synthesis and identification of novel substituted 2-amino thiazole analogues as potential anti-inflammatory agents targeting 5-lipoxygenase” (Eur J Med Chem, 2018)

T1: Polyunsaturated fatty acid 5-lipoxygenase (Homo sapiens) (UniProt P09917)
T1 sequence (whole entry): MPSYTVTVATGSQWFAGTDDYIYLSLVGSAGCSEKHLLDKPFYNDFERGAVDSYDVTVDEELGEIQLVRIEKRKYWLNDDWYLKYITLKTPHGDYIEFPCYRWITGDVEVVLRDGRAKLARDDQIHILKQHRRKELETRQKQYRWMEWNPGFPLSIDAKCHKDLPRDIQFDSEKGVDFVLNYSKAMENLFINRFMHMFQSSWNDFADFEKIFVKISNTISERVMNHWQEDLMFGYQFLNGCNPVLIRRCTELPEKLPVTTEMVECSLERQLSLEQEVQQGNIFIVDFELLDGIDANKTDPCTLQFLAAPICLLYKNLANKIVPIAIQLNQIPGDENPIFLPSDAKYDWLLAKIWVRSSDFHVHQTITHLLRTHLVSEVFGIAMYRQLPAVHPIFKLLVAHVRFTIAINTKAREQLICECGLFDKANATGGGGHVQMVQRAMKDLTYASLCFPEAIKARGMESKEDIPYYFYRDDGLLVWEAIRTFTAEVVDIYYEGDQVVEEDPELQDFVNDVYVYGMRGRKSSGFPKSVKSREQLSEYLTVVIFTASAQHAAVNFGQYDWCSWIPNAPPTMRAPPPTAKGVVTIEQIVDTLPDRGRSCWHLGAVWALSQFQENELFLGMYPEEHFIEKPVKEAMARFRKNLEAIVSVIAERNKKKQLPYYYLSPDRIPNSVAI

T2: Polyunsaturated fatty acid 5-lipoxygenase (Homo sapiens, UniProt P09917)
T2 sequence (P09917 whole entry): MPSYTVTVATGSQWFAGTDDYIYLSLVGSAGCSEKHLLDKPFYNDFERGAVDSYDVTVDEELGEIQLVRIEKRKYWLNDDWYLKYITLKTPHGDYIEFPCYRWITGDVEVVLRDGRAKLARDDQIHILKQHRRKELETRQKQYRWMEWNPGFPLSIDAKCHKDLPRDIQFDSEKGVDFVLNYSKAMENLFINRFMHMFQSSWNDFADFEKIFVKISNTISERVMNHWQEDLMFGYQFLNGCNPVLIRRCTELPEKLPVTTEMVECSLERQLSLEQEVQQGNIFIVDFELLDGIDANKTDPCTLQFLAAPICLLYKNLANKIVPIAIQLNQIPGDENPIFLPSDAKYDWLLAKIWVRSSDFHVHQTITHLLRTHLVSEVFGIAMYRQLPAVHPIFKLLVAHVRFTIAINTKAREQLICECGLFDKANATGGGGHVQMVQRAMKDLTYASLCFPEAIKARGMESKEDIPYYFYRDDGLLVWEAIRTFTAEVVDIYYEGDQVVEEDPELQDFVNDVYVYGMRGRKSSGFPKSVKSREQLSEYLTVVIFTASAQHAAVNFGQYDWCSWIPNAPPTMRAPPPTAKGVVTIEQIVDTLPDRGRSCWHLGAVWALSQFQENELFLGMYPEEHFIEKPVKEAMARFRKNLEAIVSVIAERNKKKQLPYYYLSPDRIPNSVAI


Legend:
[1] = target: T1, Polyunsaturated fatty acid 5-lipoxygenase (Homo sapiens); test: Inhibition of recombinant human 5-LOX expressed in Escherichia coli BL21 at 10 uM using arachidonic acid as substrate by UV-vis spectrophotometric method relative to control
Method in brief: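 Partially purified human 5-LOX, expressed in E. coli BL21 (IPTG induction, ammonium sulfate precipitation, 100000 × g supernatant). Buffer: 25 mM HEPES pH 7.3, EDTA, 10 mM CaCl2, 4 mM ATP; compound in 2% DMSO added at 4 °C; started with 30 μM AA. 5-HPETE read at 236 nm. Single point at 10 μM; IC50 from inhibition-versus-concentration curves; three repeats.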

[2] = Antioxidant activity assessed as DPPH radical scavenging activity at 20 uM measured after 30 mins; assay type: functional
Method in brief: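 Test compound at 20 μM added to 0.1 mM DPPH in methanol, incubated 30 min at room temperature in dark; absorbance read at 517 nm; ascorbic acid reference; percent scavenging calculated; three repeats, mean ± SEM.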

[3] = target: T2, Polyunsaturated fatty acid 5-lipoxygenase; test: Inhibition of recombinant human 5-LOX expressed in Escherichia coli BL21 using arachidonic acid as substrate by UV-vis spectrophotometric method
Method in brief: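 Partially purified human 5-LOX, expressed in E. coli BL21 (IPTG induction, ammonium sulfate precipitation, 100000 × g supernatant). Buffer: 25 mM HEPES pH 7.3, EDTA, 10 mM CaCl2, 4 mM ATP; compound in 2% DMSO added at 4 °C; started with 30 μM AA.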

[4] = target: T1, Polyunsaturated fatty acid 5-lipoxygenase (Homo sapiens); test: Inhibition of recombinant human 5-LOX pseudoperoxidase activity expressed in Escherichia coli BL21 assessed as compound redox activity by measuring decrease in 13(S)-HpODE product formation at 10 uM by UV-vis spectrophotometric method; set-up: scale not given: the % may be the effect or the level left
Method in brief: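 Pseudoperoxidase: 10 μM inhibitor (1:1 to substrate) starts reaction in 50 mM potassium phosphate pH 7.4, 0.3 mM CaCl2, 0.1 mM EDTA, 200 μM ATP, 10 μM 13(S)-HPODE with 5-LOX; loss of hydroperoxide followed at 234 nm over 300 s, relative to control.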

[5] = compound: COc1ccc(-c2nc(N(c3ccccc3)c3ccccc3)sc2C(=O)c2ccccc2)cc1; test: Competitive inhibition of recombinant human 5-LOX expressed in Escherichia coli BL21 assessed as Km for substrate at 5 uM using arachidonic acid as substrate by Lineweaver-Burk plot analysis (reference value: 0.42 +/- 0.15 microM)
[6] = compound: COc1ccc(-c2nc(N(c3ccccc3)c3ccccc3)sc2C(=O)c2ccccc2)cc1; test: Competitive inhibition of recombinant human 5-LOX expressed in Escherichia coli BL21 assessed as Vmax for substrate at 10 uM using arachidonic acid as substrate by Lineweaver-Burk plot analysis (reference value: 0.39 +/- 0.02 nmol/min)
[7] = compound: O=C(NC(=S)N1CCN(c2ccccc2)CC1)c1ccccc1; test: Mixed non-competitive inhibition of recombinant human 5-LOX expressed in Escherichia coli BL21 assessed as Km for substrate at 10 uM using arachidonic acid as substrate by Lineweaver-Burk plot analysis (reference value: 0.7761 +/- 0.22 microM)
[8] = compound: O=C(NC(=S)N1CCN(c2ccccc2)CC1)c1ccccc1; test: Mixed non-competitive inhibition of recombinant human 5-LOX expressed in Escherichia coli BL21 assessed as Km for substrate at 5 uM using arachidonic acid as substrate by Lineweaver-Burk plot analysis (reference value: 0.7761 +/- 0.22 microM)
[9] = compound: O=C(NC(=S)N1CCN(c2ccccc2)CC1)c1ccccc1; test: Mixed non-competitive inhibition of recombinant human 5-LOX expressed in Escherichia coli BL21 assessed as Vmax for substrate at 5 uM using arachidonic acid as substrate by Lineweaver-Burk plot analysis (reference value: 0.48 +/- 0.02 nmol/min)
[10] = compound: O=C(NC(=S)N1CCN(c2ccccc2)CC1)c1ccccc1; test: Mixed non-competitive inhibition of recombinant human 5-LOX expressed in Escherichia coli BL21 assessed as Vmax for substrate at 10 uM using arachidonic acid as substrate by Lineweaver-Burk plot analysis (reference value: 0.48 +/- 0.02 nmol/min)
[11] = compound: COc1ccc(-c2nc(N(c3ccccc3)c3ccccc3)sc2C(=O)c2ccccc2)cc1; test: Competitive inhibition of recombinant human 5-LOX expressed in Escherichia coli BL21 assessed as Km for substrate at 10 uM using arachidonic acid as substrate by Lineweaver-Burk plot analysis (reference value: 0.42 +/- 0.15 microM)
[12] = compound: COc1ccc(-c2nc(N(c3ccccc3)c3ccccc3)sc2C(=O)c2ccccc2)cc1; test: Competitive inhibition of recombinant human 5-LOX expressed in Escherichia coli BL21 assessed as Vmax for substrate at 5 uM using arachidonic acid as substrate by Lineweaver-Burk plot analysis (reference value: 0.39 +/- 0.02 nmol/min)

Molecule	inhibition [1]	Activity [2]	also measured
O=C(NC(=S)N1CCN(c2ccccc2)CC1)c1ccc(F)cc1	23.6%	6.3%	
COc1ccc(-c2nc(N3CCN(c4ccccc4)CC3)sc2C(=O)c2ccccc2)cc1	53.1%	7.8%	
O=C(c1ccccc1)c1sc(N2CCCC2)nc1-c1ccccc1	75.3%	-2.9%	
O=C(NC(=S)N1CCOCC1)c1ccccc1	79.4%	19.1%	
O=C(c1ccccc1)c1sc(N2CCCCC2)nc1-c1ccccc1	85.2%	8.5%	IC50 [3]: 3100 nM; Activity [4]: 0.6%
COc1ccc(C(=O)NC(=S)N2CCCCC2)cc1	86%	21.8%	IC50 [3]: 3300 nM
O=C(c1ccccc1)c1sc(N2CCOCC2)nc1-c1ccccc1	85.3%	9.5%	IC50 [3]: 2300 nM; Activity [4]: 2.1%
O=C(c1ccccc1)c1sc(N2CCN(c3ccccc3)CC2)nc1-c1ccccc1	38.3%	-0.7%	
CC(c1cc2ccccc2s1)N(O)C(N)=O (configuration not stated)		17.8%	
O=C(c1ccccc1)c1sc(N2CCOCC2)nc1-c1ccc(F)cc1	50.2%	-0.8%	
O=C(NC(=S)N1CCCCC1)c1ccccc1	56.8%	23.7%	
COc1ccc(-c2nc(N3CCCCC3)sc2C(=O)c2ccccc2)cc1	62%	9.6%	
O=C(NC(=S)N1CCCCC1)c1ccc(F)cc1	80.7%	5.9%	IC50 [3]: 3800 nM
O=C1O[C@H]([C@@H](O)CO)C(O)=C1O		84.1%	
COc1ccc(C(=O)NC(=S)N2CCOCC2)cc1	68.3%	3.9%	
O=C(NC(=S)N1CCOCC1)c1ccc(F)cc1	29.5%	9.1%	
CN(Cc1ccccc1)c1nc(-c2ccccc2)c(C(=O)c2ccccc2)s1	53.1%	3.6%	
COc1ccc(C(=O)NC(=S)N2CCN(c3ccccc3)CC2)cc1	36.8%	3.7%	
O=C(NC(=S)N1CCCC1)c1ccccc1	24.5%	25.6%	
Polyunsaturated fatty acid 5-lipoxygenase (Homo sapiens), P09917 (protein) MPSYTVTVATGSQWFAGTDDYIYLSLVGSAGCSEKHLLDKPFYNDFERGAVDSYDVTVDEELGEIQLVRIEKRKYWLNDDWYLKYITLKTPHGDYIEFPCYRWITGDVEVVLRDGRAKLARDDQIHILKQHRRKELETRQKQYRWMEWNPGFPLSIDAKCHKDLPRDIQFDSEKGVDFVLNYSKAMENLFINRFMHMFQSSWNDFADFEKIFVKISNTISERVMNHWQEDLMFGYQFLNGCNPVLIRRCTELPEKLPVTTEMVECSLERQLSLEQEVQQGNIFIVDFELLDGIDANKTDPCTLQFLAAPICLLYKNLANKIVPIAIQLNQIPGDENPIFLPSDAKYDWLLAKIWVRSSDFHVHQTITHLLRTHLVSEVFGIAMYRQLPAVHPIFKLLVAHVRFTIAINTKAREQLICECGLFDKANATGGGGHVQMVQRAMKDLTYASLCFPEAIKARGMESKEDIPYYFYRDDGLLVWEAIRTFTAEVVDIYYEGDQVVEEDPELQDFVNDVYVYGMRGRKSSGFPKSVKSREQLSEYLTVVIFTASAQHAAVNFGQYDWCSWIPNAPPTMRAPPPTAKGVVTIEQIVDTLPDRGRSCWHLGAVWALSQFQENELFLGMYPEEHFIEKPVKEAMARFRKNLEAIVSVIAERNKKKQLPYYYLSPDRIPNSVAI			Km [5]: 0.99 µM; Vmax [6]: 0.38 nmol/min; Km [7]: 0.767 µM; Km [8]: 0.79 µM; Vmax [9]: 0.4 nmol/min; Vmax [10]: 0.34 nmol/min; Km [11]: 1.51 µM; Vmax [12]: 0.38 nmol/min

Further lines, with some results ahead:

inhibition [1]	Molecule	Activity [2]	also measured
78.7%	CN(C(=S)NC(=O)c1ccccc1)c1ccccc1	13.2%	
19.2%	COc1ccc(C(=O)NC(=S)N(c2ccccc2)c2ccccc2)cc1	8.1%	
30.9%	O=C(NC(=S)N(c1ccccc1)c1ccccc1)c1ccc([N+](=O)[O-])cc1	4.7%	
91.3%	O=C(NC(=S)N1CCN(c2ccccc2)CC1)c1ccccc1	24.1%	IC50 [3]: 1400 nM; Activity [4]: -46.2%
79.6%	O=C(c1ccccc1)c1sc(N(c2ccccc2)c2ccccc2)nc1-c1ccc([N+](=O)[O-])cc1	-2.8%	
67.8%	O=C(c1ccccc1)c1sc(N2CCN(c3ccccc3)CC2)nc1-c1ccc([N+](=O)[O-])cc1	8.2%	
92.8%	COc1ccc(-c2nc(N(c3ccccc3)c3ccccc3)sc2C(=O)c2ccccc2)cc1	11.8%	IC50 [3]: 900 nM; Activity [4]: 29.4%
17.7%	COc1ccc(-c2nc(N(C)Cc3ccccc3)sc2C(=O)c2ccccc2)cc1	-1.9%	
67.8%	CN(c1ccccc1)c1nc(-c2ccccc2)c(C(=O)c2ccccc2)s1	4.6%	
26.5%	COc1ccc(C(=O)NC(=S)N(C)Cc2ccccc2)cc1	7.4%	
73.3%	O=C(NC(=S)N(c1ccccc1)c1ccccc1)c1ccccc1	11.3%	
80.7%	CN(Cc1ccccc1)C(=S)NC(=O)c1ccccc1	18.4%	
48.6%	O=C(c1ccccc1)c1sc(N(c2ccccc2)c2ccccc2)nc1-c1ccccc1	-4.7%	
76.6%	O=C(NC(=S)N1CCN(c2ccccc2)CC1)c1ccc([N+](=O)[O-])cc1	20.3%	
